Data from ChEMBL document CHEMBL4052773, “Synthesis and diabetic neuropathic pain-alleviating effects of 2N-(pyrazol-3-yl)methylbenzo[d]isothiazole-1,1-dioxide derivatives” (Bioorg Med Chem, 2017).
Activity calls are given as the source filed them. The rule behind the calls is not given here.

Tests used:
[1] = biological target: T1, Voltage-dependent T-type calcium channel subunit alpha-1H (Homo sapiens, UniProt O95180); experiment: Inhibition of Cav3.2 alpha1H (unknown origin) expressed in HEK293 cells assessed as reduction in KCl-induced depolarization mediated intracellular Ca2+ level at 10 uM by fluo3/AM based high throughput screening assay relative to control; type: cell-based
T1 sequence (O95180 whole entry): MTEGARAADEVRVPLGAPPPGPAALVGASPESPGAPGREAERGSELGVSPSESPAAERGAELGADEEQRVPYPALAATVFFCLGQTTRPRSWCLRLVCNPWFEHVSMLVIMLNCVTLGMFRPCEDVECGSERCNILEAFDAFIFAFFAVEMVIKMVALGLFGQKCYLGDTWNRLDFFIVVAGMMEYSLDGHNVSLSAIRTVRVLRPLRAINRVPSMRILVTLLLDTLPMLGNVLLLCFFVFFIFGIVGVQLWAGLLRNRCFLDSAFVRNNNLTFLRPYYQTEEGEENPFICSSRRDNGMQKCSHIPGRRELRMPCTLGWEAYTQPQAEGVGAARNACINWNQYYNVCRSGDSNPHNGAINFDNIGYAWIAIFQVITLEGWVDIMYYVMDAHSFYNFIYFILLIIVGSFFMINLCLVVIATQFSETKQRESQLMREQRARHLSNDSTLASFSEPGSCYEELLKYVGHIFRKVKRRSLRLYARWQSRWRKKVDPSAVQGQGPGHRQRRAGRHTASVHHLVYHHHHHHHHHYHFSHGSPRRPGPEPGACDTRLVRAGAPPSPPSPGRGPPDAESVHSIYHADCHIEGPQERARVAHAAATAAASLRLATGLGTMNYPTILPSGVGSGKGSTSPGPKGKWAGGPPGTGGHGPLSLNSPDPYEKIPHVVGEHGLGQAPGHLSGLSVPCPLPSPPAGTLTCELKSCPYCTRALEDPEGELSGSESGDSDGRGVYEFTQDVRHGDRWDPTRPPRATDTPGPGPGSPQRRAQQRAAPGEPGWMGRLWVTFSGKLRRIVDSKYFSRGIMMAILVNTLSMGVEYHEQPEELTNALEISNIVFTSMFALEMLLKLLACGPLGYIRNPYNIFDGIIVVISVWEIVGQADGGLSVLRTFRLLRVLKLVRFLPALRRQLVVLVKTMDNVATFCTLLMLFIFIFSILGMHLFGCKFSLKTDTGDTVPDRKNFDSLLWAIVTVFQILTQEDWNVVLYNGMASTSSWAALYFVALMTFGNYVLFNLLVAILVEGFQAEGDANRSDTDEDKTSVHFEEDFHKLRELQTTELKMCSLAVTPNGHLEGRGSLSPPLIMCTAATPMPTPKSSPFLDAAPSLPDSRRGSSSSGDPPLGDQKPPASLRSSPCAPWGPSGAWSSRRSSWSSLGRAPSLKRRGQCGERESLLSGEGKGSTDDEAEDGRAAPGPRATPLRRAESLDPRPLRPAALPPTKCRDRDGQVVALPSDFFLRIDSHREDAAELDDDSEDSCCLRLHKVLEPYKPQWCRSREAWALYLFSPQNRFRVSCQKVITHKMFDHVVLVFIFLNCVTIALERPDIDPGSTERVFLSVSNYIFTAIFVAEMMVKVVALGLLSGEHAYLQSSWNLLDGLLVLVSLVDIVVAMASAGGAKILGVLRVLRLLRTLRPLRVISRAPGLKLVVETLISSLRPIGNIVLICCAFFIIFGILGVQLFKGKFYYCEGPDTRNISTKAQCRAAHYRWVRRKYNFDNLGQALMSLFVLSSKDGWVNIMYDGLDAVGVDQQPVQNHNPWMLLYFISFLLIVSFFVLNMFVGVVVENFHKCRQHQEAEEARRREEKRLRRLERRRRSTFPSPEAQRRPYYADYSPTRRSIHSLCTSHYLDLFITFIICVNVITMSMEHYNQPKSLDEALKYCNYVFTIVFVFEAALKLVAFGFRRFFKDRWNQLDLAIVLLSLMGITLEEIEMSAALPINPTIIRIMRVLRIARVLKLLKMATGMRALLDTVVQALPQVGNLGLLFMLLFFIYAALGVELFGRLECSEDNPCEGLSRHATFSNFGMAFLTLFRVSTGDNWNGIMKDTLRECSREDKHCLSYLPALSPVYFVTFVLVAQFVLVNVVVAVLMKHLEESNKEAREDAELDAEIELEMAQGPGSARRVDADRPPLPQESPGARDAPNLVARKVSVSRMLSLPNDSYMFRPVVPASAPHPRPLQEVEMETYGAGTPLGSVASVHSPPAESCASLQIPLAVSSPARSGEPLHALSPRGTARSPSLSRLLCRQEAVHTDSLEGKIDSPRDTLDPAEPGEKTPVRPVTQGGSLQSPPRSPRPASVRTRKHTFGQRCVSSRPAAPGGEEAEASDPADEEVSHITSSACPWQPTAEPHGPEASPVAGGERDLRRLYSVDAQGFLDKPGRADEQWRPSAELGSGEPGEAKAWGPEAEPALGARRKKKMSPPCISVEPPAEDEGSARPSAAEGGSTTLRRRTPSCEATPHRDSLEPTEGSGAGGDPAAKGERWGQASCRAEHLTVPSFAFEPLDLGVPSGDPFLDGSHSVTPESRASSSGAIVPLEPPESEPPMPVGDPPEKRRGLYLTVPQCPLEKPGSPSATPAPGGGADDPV
Procedure, shortened: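 HEK293 cells stably expressing the T-type channel were kept under puromycin/geneticin selection with 10% FBS at 37 °C and 5% CO2. Cells were seeded at 4×10^4 per well and loaded with fluo3/AM plus 0.001% Pluronic F-127 in HEPES buffer (pH 7.4, 1.8 mM CaCl2) for 60 min at room temperature. The KCl depolarisation-evoked [Ca2+]i rise was read on FDSS6000.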

[2] = biological target: T1, Voltage-dependent T-type calcium channel subunit alpha-1H; experiment: Inhibition of Cav3.2 alpha1H (unknown origin) expressed in HEK293 cells by whole-cell patch clamp assay; type: cell-based
Procedure, shortened: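 Whole-cell patch clamp was done on T-type channel-expressing cells. Currents were evoked every 15 s by a 50-ms step from −100 mV to −30 mV. IC50 for peak current was obtained by fitting a dose-response curve and given ± SD.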

CYP2D6 = CYP2D6 (Homo sapiens, UniProt P10635); experiment: Inhibition of recombinant human CYP2D6 expressed in baculosomes assessed as residual activity at 10 uM using vivid EOMCC/MOBFC as substrate after 15 mins in presence of NADPH by fluorescence assay relative to control; type: ADME; conditions: probe Vivid EOMCC/MOBFC, read-out: Activity
Sequence of CYP2D6 (P10635 whole entry, canonical isoform): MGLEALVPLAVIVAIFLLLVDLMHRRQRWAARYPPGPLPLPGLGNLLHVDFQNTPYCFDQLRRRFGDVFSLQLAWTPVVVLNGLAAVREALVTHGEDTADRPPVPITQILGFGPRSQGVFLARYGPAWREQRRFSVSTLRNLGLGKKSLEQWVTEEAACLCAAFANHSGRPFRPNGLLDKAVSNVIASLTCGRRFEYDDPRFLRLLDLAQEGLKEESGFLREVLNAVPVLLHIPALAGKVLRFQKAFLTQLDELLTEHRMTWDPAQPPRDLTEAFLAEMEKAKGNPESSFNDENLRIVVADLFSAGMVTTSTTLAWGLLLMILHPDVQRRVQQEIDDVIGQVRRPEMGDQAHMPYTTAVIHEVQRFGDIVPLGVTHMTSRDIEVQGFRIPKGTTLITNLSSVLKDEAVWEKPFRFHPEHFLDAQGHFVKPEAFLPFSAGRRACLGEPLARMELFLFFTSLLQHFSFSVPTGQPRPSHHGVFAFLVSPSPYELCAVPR
Procedure, shortened: (§1)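 Test compounds at 10 μM were premixed with baculosome CYP plus a regeneration system. After 15 min at 37 °C, Vivid substrates and NADPH were added. Remaining enzyme activity was read by fluorescence and expressed as % of control, as mean ± SD of triplicates. Isoform-selective inhibitors served as positive controls.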

CYP2C9 = CYP2C9 (Homo sapiens, UniProt P11712); experiment: Inhibition of recombinant human CYP2C9 expressed in baculosomes assessed as residual activity at 10 uM using vivid BOMCC/BOMF/OOMR as substrate after 15 mins in presence of NADPH by fluorescence assay relative to control; type: ADME; conditions: probe Vivid BOMCC/BOMF/OOMR, read-out: Activity; procedure, shortened: as §1
Sequence of CYP2C9 (P11712 whole entry): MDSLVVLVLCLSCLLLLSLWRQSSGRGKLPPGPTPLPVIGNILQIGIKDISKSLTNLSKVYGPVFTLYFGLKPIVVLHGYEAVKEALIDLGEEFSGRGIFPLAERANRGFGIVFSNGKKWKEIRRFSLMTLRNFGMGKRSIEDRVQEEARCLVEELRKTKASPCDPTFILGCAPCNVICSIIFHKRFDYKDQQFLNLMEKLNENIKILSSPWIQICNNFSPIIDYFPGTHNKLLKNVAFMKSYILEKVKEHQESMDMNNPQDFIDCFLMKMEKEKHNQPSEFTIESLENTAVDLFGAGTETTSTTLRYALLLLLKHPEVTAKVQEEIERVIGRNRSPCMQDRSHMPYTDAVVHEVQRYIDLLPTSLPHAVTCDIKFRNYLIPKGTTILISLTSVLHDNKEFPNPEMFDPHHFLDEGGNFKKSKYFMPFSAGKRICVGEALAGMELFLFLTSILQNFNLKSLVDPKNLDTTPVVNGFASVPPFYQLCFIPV

CYP3A4 = CYP3A4 (Homo sapiens, UniProt P08684); experiment: Inhibition of recombinant human CYP3A4 expressed in baculosomes assessed as residual activity at 10 uM using vivid BOMCC/DBOMF/BOMR as substrate after 15 mins in presence of NADPH by fluorescence assay relative to control; type: ADME; conditions: probe Vivid BOMCC/DBOMF/BOMR, read-out: Activity; procedure, shortened: as §1
Sequence of CYP3A4 (P08684 whole entry): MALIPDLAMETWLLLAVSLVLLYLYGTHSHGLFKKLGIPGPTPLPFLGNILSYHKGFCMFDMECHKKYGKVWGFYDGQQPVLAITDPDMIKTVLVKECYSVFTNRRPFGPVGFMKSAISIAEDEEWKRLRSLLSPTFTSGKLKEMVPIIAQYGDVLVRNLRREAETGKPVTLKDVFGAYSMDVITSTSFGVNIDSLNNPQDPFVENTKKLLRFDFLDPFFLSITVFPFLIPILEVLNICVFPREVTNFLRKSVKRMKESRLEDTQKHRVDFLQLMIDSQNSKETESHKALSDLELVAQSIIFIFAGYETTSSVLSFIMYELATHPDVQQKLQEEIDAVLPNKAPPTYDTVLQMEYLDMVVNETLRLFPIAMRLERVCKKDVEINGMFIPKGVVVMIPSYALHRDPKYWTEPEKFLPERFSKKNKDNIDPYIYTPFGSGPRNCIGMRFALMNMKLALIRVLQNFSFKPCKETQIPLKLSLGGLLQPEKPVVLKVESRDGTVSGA

[3] = Stability in human liver microsomes assessed as parent compound remaining at 1 uM after 30 mins in presence of NADPH by LC-MS/MS analysis; type: ADME, microsome; conditions: read-out: Stability
Procedure, shortened: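 Test compound at 1 μM was incubated with pooled human liver microsomes in potassium phosphate buffer with 1.2 mM NADPH at 37 °C for 30 min. The reaction was stopped with cold acetonitrile containing internal standard. Supernatant was analysed by LC-MS/MS for % remaining.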

CYP1A2 = biological target: T2, CYP1A2 (Homo sapiens, UniProt P05177); experiment: Inhibition of recombinant human CYP1A2 expressed in baculosomes assessed as residual activity at 10 uM using vivid EOMCC as substrate after 15 mins in presence of NADPH by fluorescence assay relative to control; type: ADME; conditions: probe Vivid EOMCC, read-out: Activity; procedure, shortened: as §1
T2 sequence (P05177 whole entry): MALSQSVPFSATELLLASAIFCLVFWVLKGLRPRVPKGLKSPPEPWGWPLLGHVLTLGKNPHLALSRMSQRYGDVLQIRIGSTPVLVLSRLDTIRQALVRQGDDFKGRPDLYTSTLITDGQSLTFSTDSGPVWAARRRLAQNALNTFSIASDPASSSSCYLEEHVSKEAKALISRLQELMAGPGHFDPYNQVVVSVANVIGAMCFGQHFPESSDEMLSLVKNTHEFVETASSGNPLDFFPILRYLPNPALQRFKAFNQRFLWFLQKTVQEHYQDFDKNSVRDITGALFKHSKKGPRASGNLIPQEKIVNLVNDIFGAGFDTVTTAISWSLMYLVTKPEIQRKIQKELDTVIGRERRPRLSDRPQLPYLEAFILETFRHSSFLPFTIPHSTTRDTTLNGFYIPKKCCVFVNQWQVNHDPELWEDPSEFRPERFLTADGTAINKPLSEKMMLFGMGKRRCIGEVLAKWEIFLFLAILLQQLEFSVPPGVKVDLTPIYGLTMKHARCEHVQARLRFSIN

Rattus norvegicus [4] = experiment: Anti-algetic activity in rat streptozotocin-induced neuropathic pain model assessed as reduction in heat hypersensitivity at 100 mg/kg, po measured after 1 to 5 hrs; type: functional, organism-based
Procedure, shortened: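 Type 1 diabetes induced in rats by intraperitoneal STZ (65 mg/kg); after 4 weeks, neuropathic rats selected by blood glucose level and pain behaviour. Single oral dose of 100 mg/kg given to groups of 5 or 6 rats; heat hypersensitivity tested at 1, 3 and 5 h. Changes compared with pre-administration values by paired t-test.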

Rattus norvegicus [5] = experiment: Anti-algetic activity in rat streptozotocin-induced neuropathic pain model assessed as reduction in mechanical allodynia at 100 mg/kg, po measured after 1 to 5 hrs; type: functional, organism-based
Procedure, shortened: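 Rats made diabetic by intraperitoneal STZ (65 mg/kg); 4 weeks later, rats with established neuropathic pain chosen by blood glucose level and behavioural testing. Single oral 100 mg/kg dose given to groups of 5 or 6 rats. Mechanical allodynia measured with von Frey filaments at 1, 3 and 5 h; paired t-test against pre-administration values.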

[6] = Mean residence time in rat at 10 mg/kg, iv; type: ADME, organism-based; conditions: in vivo
Procedure, shortened: (§2)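 Male rats dosed at 10 mg/kg, intravenously (n = 5) or orally (n = 4). Parameters taken from the plasma concentration-time curve and reported as mean ± SD. Brain-to-plasma ratio measured 2 h after dosing. Tmax given as median with range.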

[7] = AUC (0 to infinity) in rat at 10 mg/kg, po; type: ADME, organism-based; parameters: dose 10 mg/kg, route oral, time infinity; conditions: in vivo; procedure, shortened: as §2
[8] = Tmax in rat at 10 mg/kg, po; type: ADME, organism-based; conditions: in vivo; procedure, shortened: as §2
Rattus norvegicus [9] = experiment: Anti-algetic activity in rat streptozotocin-induced neuropathic pain model assessed as reduction in heat hypersensitivity at 50 mg/kg, po measured after 1 to 5 hrs; type: functional, organism-based
Procedure, shortened: (§3)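 Neuropathic pain was induced in rats by i.p. streptozotocin at 65 mg/kg and confirmed at 4 weeks by glucose and behaviour. Rats received a single oral 50 mg/kg dose, alone or together with gabapentin at 50 mg/kg (n = 6–7). Mechanical allodynia (von Frey) and heat hypersensitivity were tested at 1, 3 and 5 h. Paired t-test was used versus pre-dose.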

[10] = AUClast in rat at 10 mg/kg, iv; type: ADME, organism-based; parameters: dose 10 mg/kg, route intravenous, time 0 - last; conditions: in vivo; procedure, shortened: as §2
[11] = AUC (0 to infinity) in rat at 10 mg/kg, iv; type: ADME, organism-based; parameters: dose 10 mg/kg, route intravenous, time infinity; conditions: in vivo; procedure, shortened: as §2
Rattus norvegicus [12] = experiment: Anti-algetic activity in rat streptozotocin-induced neuropathic pain model assessed as reduction in mechanical allodynia at 100 mg/kg, po measured after 3 hrs; type: functional, organism-based
Procedure, shortened: (§4)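 STZ-diabetic rats were made by i.p. streptozotocin at 65 mg/kg. After 4 weeks, rats with confirmed neuropathic pain were selected by blood glucose and behavioural testing. A single oral dose of 100 mg/kg was given (n = 5–6). Mechanical allodynia was tested by von Frey, and heat hypersensitivity was also assessed, at 1, 3 and 5 h. Comparison was against pre-dose values by paired t-test.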

[13] = AUClast in rat at 10 mg/kg, po; type: ADME, organism-based; parameters: dose 10 mg/kg, route oral, time 0 - last; conditions: in vivo; procedure, shortened: as §2
[14] = Cmax in rat at 10 mg/kg, po; type: ADME, organism-based; parameters: dose 10 mg/kg, route oral; conditions: in vivo; procedure, shortened: as §2
[15] = Oral bioavailability in rat at 10 mg/kg; type: ADME, organism-based; conditions: in vivo; procedure, shortened: as §2
[16] = Ratio of drug level in brain to plasma in rat at 10 mg/kg, iv measured at 2 hrs post dose; type: ADME, organism-based; conditions: brain and plasma, read-out: BPR; procedure, shortened: as §2
[17] = Ratio of drug level in brain to plasma in rat at 10 mg/kg, po measured at 2 hrs post dose; type: ADME, organism-based; conditions: brain and plasma, read-out: BPR; procedure, shortened: as §2
Rattus norvegicus [18] = experiment: Anti-algetic activity in rat streptozotocin-induced neuropathic pain model assessed as reduction in heat hypersensitivity at 100 mg/kg, po measured after 3 hrs; type: functional, organism-based; procedure, shortened: as §4
[19] = Clearance in rat at 10 mg/kg, iv; type: ADME, organism-based; conditions: in vivo; procedure, shortened: as §2
[20] = Terminal half-life in rat at 10 mg/kg, po; type: ADME, organism-based; conditions: in vivo, read-out: beta t1/2; procedure, shortened: as §2
Rattus norvegicus [21] = experiment: Anti-algetic activity in rat streptozotocin-induced neuropathic pain model assessed as reduction in heat hypersensitivity at 50 mg/kg, po measured after 3 hrs in presence of gabapentin; type: functional, organism-based; procedure, shortened: as §3
Rattus norvegicus [22] = experiment: Anti-algetic activity in rat streptozotocin-induced neuropathic pain model assessed as reduction in mechanical allodynia at 50 mg/kg, po measured after 1 to 5 hrs; type: functional, organism-based; procedure, shortened: as §3
[23] = Terminal half-life in rat at 10 mg/kg, iv; type: ADME, organism-based; conditions: in vivo, read-out: beta t1/2; procedure, shortened: as §2

SMILES: CC(C)(C)n1nc(CN2Cc3ccccc3S2(=O)=O)cc1-c1ccc(C2CCCCC2)cc1
- inhibition [1]: 9.86%

SMILES: CC(C)c1cc(CN2Cc3ccccc3S2(=O)=O)nn1C(C)(C)C
- IC50 [2]: 3.69 µM
- activity at 0.25 h, 10 µM (CYP2D6): 78.8%
- activity at 0.25 h, 10 µM (CYP2C9): 90.7%
- inhibition [1]: 68%
- activity at 0.25 h, 10 µM (CYP3A4): 52.1%
- remaining at 0.5 h, 1 µM [3]: 103%
- activity at 0.25 h, 10 µM (CYP1A2): 123%

SMILES: CC(C)(C)n1nc(CN2Cc3ccccc3S2(=O)=O)cc1-c1ccc(C(F)(F)F)cc1
- inhibition [1]: 20.8%

SMILES: NCC1(CC(=O)O)CCCCC1
- Activity (Rattus norvegicus [4]): Active
- Activity (Rattus norvegicus [5]): inactive

SMILES: CC(C)c1cc(CN2Cc3ccccc3S2(=O)=O)nn1-c1ccccc1
- IC50 [2]: 2.52 µM
- activity at 0.25 h, 10 µM (CYP2D6): 86.6%
- activity at 0.25 h, 10 µM (CYP2C9): 14.2%
- inhibition [1]: 75.5%
- activity at 0.25 h, 10 µM (CYP3A4): 47.2%
- remaining at 0.5 h, 1 µM [3]: 4.69%

SMILES: CC(C)c1cc(CN2Cc3ccccc3S2(=O)=O)nn1-c1ccc(F)cc1
- IC50 [2]: 2.32 µM
- activity at 0.25 h, 10 µM (CYP2D6): 90.6%
- MRT [6]: 1.7 h
- AUC(0-inf) [7]: 274 ng·h/mL
- Tmax [8]: 2.5 h
- Activity (Rattus norvegicus [9]): inactive
- AUC(0-t) [10]: 2630 ng·h/mL
- AUC(0-inf) [11]: 2980 ng·h/mL
- Activity (Rattus norvegicus [12]): inactive
- activity at 0.25 h, 10 µM (CYP2C9): 103%
- inhibition [1]: 71.6%
- AUC(0-t) [13]: 243 ng·h/mL
- activity at 0.25 h, 10 µM (CYP3A4): 45.7%
- Cmax [14]: 100 ng/mL
- bioavailability [15]: 9.2%
- Kp at 2 h [16]: 1.28
- Kp at 2 h [17]: 0.13
- Activity (Rattus norvegicus [18]): inactive
- clearance [19]: 57.7 mL/min/kg
- half-life [20]: 117 min
- Activity (Rattus norvegicus [21]): Active
- remaining at 0.5 h, 1 µM [3]: 102%
- activity at 0.25 h, 10 µM (CYP1A2): 110%
- Activity (Rattus norvegicus [22]): inactive
- half-life [23]: 176 min

SMILES: CC(C)Cc1cc(CNS(=O)(=O)c2ccccc2)nn1-c1ccccc1
- remaining at 0.5 h, 1 µM [3]: 13.9%

SMILES: CC(C)c1cc(CN2Cc3ccccc3S2(=O)=O)nn1-c1c(Cl)cccc1Cl
- inhibition [1]: 29.5%

SMILES: CC(C)(C)n1nc(CN2Cc3ccccc3S2(=O)=O)cc1-c1ccc(F)cc1
- inhibition [1]: 23.1%

SMILES: CC(C)(C)n1nc(CN2Cc3ccccc3S2(=O)=O)cc1-c1ccccc1
- inhibition [1]: 18.7%

SMILES: Cc1c(CNS(=O)(=O)c2ccccc2)nn(-c2ccccc2)c1CC(C)C
- IC50 [2]: 4.3 µM
- activity at 0.25 h, 10 µM (CYP2D6): 45.2%
- activity at 0.25 h, 10 µM (CYP2C9): 45.2%
- inhibition [1]: 72%
- activity at 0.25 h, 10 µM (CYP3A4): 38.7%
- remaining at 0.5 h, 1 µM [3]: 0.26%

SMILES: CC(C)Cc1cc(CN(C)S(=O)(=O)c2ccccc2)nn1-c1ccccc1
- inhibition [1]: 54.2%
- remaining at 0.5 h, 1 µM [3]: 1.46%

SMILES: CC(C)(C)n1nc(CN2Cc3ccccc3S2(=O)=O)cc1-c1ccc(N2CCCCC2)cc1
- inhibition [1]: 16.3%

SMILES: CC(C)n1nc(CN2Cc3ccccc3S2(=O)=O)cc1-c1ccccc1
- inhibition [1]: 22.1%

SMILES: CC(C)n1nc(CN2Cc3ccccc3S2(=O)=O)cc1-c1ccc(F)cc1
- inhibition [1]: 16.5%
